How the values were obtained:
Homo sapiens = species on record: Homo sapiens; assay: Inhibitory activity against production of leukotriene B4 in isolated human polymorphonuclear leukocytes; format: functional
Outline: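 Leukotriene biosynthesis in human polymorphonuclear leukocytes was started with calcium ionophore A23187, and LTB₄ was quantified by radioimmunoassay. Inhibition curves came from five-point titrations fitted with a four-parameter algorithm to give IC50. Compounds were generally tested at least in duplicate, with the IC50 reported as the mean of all determinations.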

[1] = Partition coefficient (logP); format: physicochemical; settings: octanol/water
Outline: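 Octanol/water log P was estimated by calculation with commercial software, not measured experimentally.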

Mus musculus [2] = assay: Tested for ability to inhibit the topical inflammatory response in the topical mouse ear(TME) model; format: functional
Outline: (§1)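 Mice received 25 μL on the inner surface of one ear, with five mice per group. Compound was applied in acetone/pyridine/water 97:2:1 together with 200 μg/mL PMA as irritant. Controls received vehicle alone or vehicle with PMA. Solvent was evaporated at room temperature. After 4 h, 6-mm ear punches were weighed wet to measure edema. ED50 came from four-point titrations.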

Mus musculus [3] = assay: Tested for its ability to inhibit the topical inflammatory response in the topical mouse ear(TME) model; format: functional; outline: as §1

Structure (SMILES)	IC50 (Homo sapiens)	logP [1]	ED50 (Mus musculus [2])	ED50 (Mus musculus [3])
OCc1ccccc1NCc1c(O)ccc2c1CCCO2	17 µM	2.4	0.6 uM site-1	–
N#Cc1ccc(NCc2cc3c(cc2O)CCO3)s1	0.99 µM	2.8	–	–
CC(=O)c1ccc(SCc2cc3c(cc2O)CCCO3)cc1	0.44 µM	4.2	–	–
Oc1cc2c(cc1CNc1ccc(F)cc1F)OCC2	0.66 µM	3.6	–	–
COc1ccc(O)c(CCc2ccccc2)c1	0.12 µM	4.3	–	–
COc1ccc(O)c(CNc2ccccc2)c1	4.7 µM	2.8	–	0.61 uM site-1
COc1ccc(O)c(CNc2ccc(F)cc2F)c1	1.3 µM	3.5	–	–
CC(=O)c1ccc(/C=C/Cc2cc3c(cc2O)CCO3)cc1	0.06 µM	4	0.54 uM site-1	–
COc1ccc2c(c1)c(CC(=O)O)c(C)n2C(=O)c1ccc(Cl)cc1 [INDOMETHACIN]	–	–	0.64 uM site-1	–
OCc1ccccc1/C=C/Cc1cc2c(cc1O)CCO2	0.13 µM	3.5	0.74 uM site-1	–
COc1ccc(O)c(C/C=C/c2ccccc2)c1	0.25 µM	4.4	1.08 uM site-1	–
OCc1ccccc1NCc1cc2occc2cc1O	42 µM	2.2	0.44 uM site-1	–
N#Cc1cc(NCc2cc3c(cc2O)CCO3)cs1	0.44 µM	2.8	–	–
COc1ccc(O)c(COc2ccccc2)c1	1.4 µM	3.3	–	–
OCc1ccccc1CCCc1cc2c(cc1O)CCO2	0.19 µM	4	–	–
Oc1ccc2c(c1CNc1ccc(F)cc1F)CCCO2	1.4 µM	4.2	–	–
COc1ccc(O)c(CSc2ccccc2CO)c1	8.7 µM	2.9	0.87 uM site-1	–
COc1ccc(O)c(CSc2ccccc2)c1	0.59 µM	3.9	–	–
CC(=O)c1ccc(NCc2c(O)ccc3c2CCCO3)cc1	11 µM	3.5	–	–
COc1ccc(O)c(CNc2ccc(C#N)s2)c1	2.6 µM	2.7	–	–
O=Cc1ccccc1/C=C/Cc1cc2c(cc1O)CCO2	0.07 µM	3.9	–	–

Continued, in another order:

IC50 (Homo sapiens)	logP [1]	Structure (SMILES)	ED50 (Mus musculus [2])	ED50 (Mus musculus [3])
1.7 µM	3.5	Oc1cc2c(cc1CNc1ccccc1)OCCC2	0.67 uM site-1	–
1.4 µM	3.6	OCc1ccccc1SCc1cc2c(cc1O)CCCO2	–	–
0.6 µM	4.6	CCOC(=O)c1ccc(NCc2cc3c(cc2O)CCCO3)cc1	–	–
1.2 µM	2.9	CC(=O)c1ccc(NCc2cc3c(cc2O)CCO3)cc1	0.35 uM site-1	–
11 µM	3.3	Oc1cc2ccoc2cc1CNc1ccccc1	0.97 uM site-1	–
1.3 µM	4.2	Oc1cc2c(cc1CNc1ccc(F)cc1F)OCCC2	–	–
4.1 µM	3.5	CC(=O)c1ccc(NCc2cc3c(cc2O)CCCO3)cc1	0.35 uM site-1	–
1.6 µM	3.6	N#Cc1ccc(NCc2cc3c(cc2O)CCCO3)cc1	1.61 uM site-1	–
11 µM	1.9	OCc1ccccc1NCc1cc2c(cc1O)CCO2	–	–
0.49 µM	2.9	Oc1cc2c(cc1CNc1ccccc1)OCC2	–	–
21 µM	2.4	OCc1ccccc1NCc1cc2c(cc1O)CCCO2	0.49 uM site-1	–

From ChEMBL document CHEMBL1124721, “Antioxidant-based inhibitors of leukotriene biosynthesis. The discovery of 6-[1-[2-(hydroxymethyl)phenyl]-1-propen-3-yl]-2,3-dihydro-5- benzofuranol, a potent topical antiinflammatory agent” (J Med Chem, 1990)
